{"source": "ChEMBL document CHEMBL1135670", "about": "“Discovery of 8-hydroxyadenines as a novel type of interferon inducer” (2002)", "key": {"Mus musculus [1]": {"system": "Mus musculus", "assay": "Minimum effective dose required for more than 100 IU/mL induction of IFN using mice after peroral administration.", "type": "functional", "settings": "po, read-out: MED", "procedure,_shortened": "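Compound dosed orally to mice; IFN measured in plasma in IU/mL. Value is the minimum effective dose in mg/kg, the lowest dose giving more than 100 IU/mL IFN.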"}, "Mus musculus [2]": {"species": "Mus musculus", "assay": "Minimum effective concentration required for more than 1 IU/mL induction of IFN using mice spleen cells", "type": "functional", "settings": "read-out: MEC", "procedure,_shortened": "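Mouse spleen cells incubated with compound; IFN released into medium measured in IU/mL. Value is the minimum effective concentration, the lowest concentration giving more than 1 IU/mL IFN.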"}}}
{"smiles": "CCCCCOc1nc(N)c2nc(O)n(Cc3ccccc3)c2n1", "values": [{"measurement": "minimal effective dose", "setting": "Mus musculus [1]", "result": 0.3, "unit": "mg/kg"}, {"measurement": "minimal effective concentration", "setting": "Mus musculus [2]", "result": 0.01, "unit": "µM"}]}
{"smiles": "Nc1nc(N)c2nc(O)n(Cc3ccccc3)c2n1", "values": [{"measurement": "minimal effective concentration", "setting": "Mus musculus [2]", "result": 10, "unit": "µM"}]}
{"smiles": "Nc1nc(-c2ccccc2)nc2c1nc(O)n2Cc1ccccc1", "values": [{"measurement": "minimal effective dose", "setting": "Mus musculus [1]", "result": "> 30", "unit": "mg/kg"}, {"measurement": "minimal effective concentration", "setting": "Mus musculus [2]", "result": 10, "unit": "µM"}]}
{"smiles": "Nc1ncnc2[nH]c(O)nc12", "values": [{"measurement": "minimal effective concentration", "setting": "Mus musculus [2]", "result": "> 10", "unit": "µM"}]}
{"smiles": "Cc1nc(N)c2nc(O)n(Cc3ccccc3)c2n1", "values": [{"measurement": "minimal effective dose", "setting": "Mus musculus [1]", "result": 3, "unit": "mg/kg"}, {"measurement": "minimal effective concentration", "setting": "Mus musculus [2]", "result": 1, "unit": "µM"}]}
{"smiles": "CCNc1nc(N)c2nc(O)n(Cc3ccccc3)c2n1", "values": [{"measurement": "minimal effective concentration", "setting": "Mus musculus [2]", "result": 1, "unit": "µM"}]}
{"smiles": "CCCOc1nc(N)c2nc(O)n(Cc3ccccc3)c2n1", "values": [{"measurement": "minimal effective dose", "setting": "Mus musculus [1]", "result": 0.3, "unit": "mg/kg"}, {"measurement": "minimal effective concentration", "setting": "Mus musculus [2]", "result": 0.01, "unit": "µM"}]}
{"smiles": "CCOc1nc(N)c2nc(O)n(Cc3ccccc3)c2n1", "values": [{"measurement": "minimal effective dose", "setting": "Mus musculus [1]", "result": 0.3, "unit": "mg/kg"}, {"measurement": "minimal effective concentration", "setting": "Mus musculus [2]", "result": 0.1, "unit": "µM"}]}
{"smiles": "COc1cccc(Cn2c(O)nc3c(N)ncnc32)c1", "values": [{"measurement": "minimal effective concentration", "setting": "Mus musculus [2]", "result": 10, "unit": "µM"}]}
{"smiles": "COc1ccc(Cn2c(O)nc3c(N)ncnc32)cc1", "values": [{"measurement": "minimal effective concentration", "setting": "Mus musculus [2]", "result": 10, "unit": "µM"}]}
{"smiles": "COc1nc2c(N)ncnc2n1Cc1ccccc1", "values": [{"measurement": "minimal effective concentration", "setting": "Mus musculus [2]", "result": "> 10", "unit": "µM"}]}
{"smiles": "Nc1ncnc2c1nc(O)n2Cc1ccc(F)cc1", "values": [{"measurement": "minimal effective dose", "setting": "Mus musculus [1]", "result": 30, "unit": "mg/kg"}, {"measurement": "minimal effective concentration", "setting": "Mus musculus [2]", "result": 10, "unit": "µM"}]}
{"smiles": "Nc1nc(SCc2ccccc2)nc2c1nc(O)n2Cc1ccccc1", "values": [{"measurement": "minimal effective dose", "setting": "Mus musculus [1]", "result": "> 1", "unit": "mg/kg"}, {"measurement": "minimal effective concentration", "setting": "Mus musculus [2]", "result": 0.1, "unit": "µM"}]}
{"smiles": "CCCCOc1nc(N)c2[nH]c(=O)n(Cc3ccccc3)c2n1", "values": [{"measurement": "minimal effective dose", "setting": "Mus musculus [1]", "result": 0.1, "unit": "mg/kg"}, {"measurement": "minimal effective concentration", "setting": "Mus musculus [2]", "result": 0.001, "unit": "µM"}]}
{"smiles": "CCCCc1nc(N)c2nc(O)n(Cc3ccccc3)c2n1", "values": [{"measurement": "minimal effective dose", "setting": "Mus musculus [1]", "result": 0.3, "unit": "mg/kg"}, {"measurement": "minimal effective concentration", "setting": "Mus musculus [2]", "result": 0.03, "unit": "µM"}]}
{"smiles": "Nc1ncnc2c1nc(Br)n2Cc1ccccc1", "values": [{"measurement": "minimal effective concentration", "setting": "Mus musculus [2]", "result": "> 10", "unit": "µM"}]}
{"smiles": "CCCc1nc(N)c2nc(O)n(Cc3ccccc3)c2n1", "values": [{"measurement": "minimal effective dose", "setting": "Mus musculus [1]", "result": 3, "unit": "mg/kg"}, {"measurement": "minimal effective concentration", "setting": "Mus musculus [2]", "result": 1, "unit": "µM"}]}
{"smiles": "CCCCNc1nc(N)c2nc(O)n(Cc3ccccc3)c2n1", "values": [{"measurement": "minimal effective dose", "setting": "Mus musculus [1]", "result": 0.1, "unit": "mg/kg"}, {"measurement": "minimal effective concentration", "setting": "Mus musculus [2]", "result": 0.1, "unit": "µM"}]}
{"smiles": "CCc1nc(N)c2nc(O)n(Cc3ccccc3)c2n1", "values": [{"measurement": "minimal effective dose", "setting": "Mus musculus [1]", "result": 3, "unit": "mg/kg"}, {"measurement": "minimal effective concentration", "setting": "Mus musculus [2]", "result": 1, "unit": "µM"}]}
{"smiles": "Cc1nc2c(N)ncnc2n1Cc1ccccc1", "values": [{"measurement": "minimal effective concentration", "setting": "Mus musculus [2]", "result": "> 10", "unit": "µM"}]}
{"smiles": "Nc1ncnc2c1nc(O)n2-c1ccccc1", "values": [{"measurement": "minimal effective concentration", "setting": "Mus musculus [2]", "result": "> 10", "unit": "µM"}]}
{"smiles": "CCCCSc1nc(N)c2nc(O)n(Cc3ccccc3)c2n1", "values": [{"measurement": "minimal effective dose", "setting": "Mus musculus [1]", "result": 0.3, "unit": "mg/kg"}, {"measurement": "minimal effective concentration", "setting": "Mus musculus [2]", "result": 0.01, "unit": "µM"}]}
{"smiles": "CCCCCSc1nc(N)c2nc(O)n(Cc3ccccc3)c2n1", "values": [{"measurement": "minimal effective dose", "setting": "Mus musculus [1]", "result": 1, "unit": "mg/kg"}, {"measurement": "minimal effective concentration", "setting": "Mus musculus [2]", "result": 10, "unit": "µM"}]}
{"smiles": "Nc1ncnc2c1nc(Cl)n2Cc1ccccc1", "values": [{"measurement": "minimal effective concentration", "setting": "Mus musculus [2]", "result": "> 10", "unit": "µM"}]}
{"smiles": "CSc1nc(N)c2nc(O)n(Cc3ccccc3)c2n1", "values": [{"measurement": "minimal effective dose", "setting": "Mus musculus [1]", "result": 0.1, "unit": "mg/kg"}, {"measurement": "minimal effective concentration", "setting": "Mus musculus [2]", "result": 0.1, "unit": "µM"}]}
{"smiles": "Nc1nc(S)nc2c1nc(O)n2Cc1ccccc1", "values": [{"measurement": "minimal effective concentration", "setting": "Mus musculus [2]", "result": 10, "unit": "µM"}]}
{"smiles": "CCCSc1nc(N)c2nc(O)n(Cc3ccccc3)c2n1", "values": [{"measurement": "minimal effective dose", "setting": "Mus musculus [1]", "result": 0.1, "unit": "mg/kg"}, {"measurement": "minimal effective concentration", "setting": "Mus musculus [2]", "result": 0.01, "unit": "µM"}]}
{"smiles": "NNc1nc2c(N)ncnc2n1Cc1ccccc1", "values": [{"measurement": "minimal effective concentration", "setting": "Mus musculus [2]", "result": "> 10", "unit": "µM"}]}
{"smiles": "CCSc1nc(N)c2nc(O)n(Cc3ccccc3)c2n1", "values": [{"measurement": "minimal effective dose", "setting": "Mus musculus [1]", "result": 0.1, "unit": "mg/kg"}, {"measurement": "minimal effective concentration", "setting": "Mus musculus [2]", "result": 0.1, "unit": "µM"}]}
{"smiles": "Nc1ncnc2c1nc(I)n2Cc1ccccc1", "values": [{"measurement": "minimal effective concentration", "setting": "Mus musculus [2]", "result": "> 10", "unit": "µM"}]}
{"smiles": "Nc1ncnc2c1nc(O)n2Cc1cccc2ccccc12", "values": [{"measurement": "minimal effective concentration", "setting": "Mus musculus [2]", "result": 10, "unit": "µM"}]}
{"smiles": "COc1ccccc1Cn1c(O)nc2c(N)ncnc21", "values": [{"measurement": "minimal effective concentration", "setting": "Mus musculus [2]", "result": 10, "unit": "µM"}]}
{"smiles": "COc1nc(N)c2nc(O)n(Cc3ccccc3)c2n1", "values": [{"measurement": "minimal effective dose", "setting": "Mus musculus [1]", "result": "> 1", "unit": "mg/kg"}, {"measurement": "minimal effective concentration", "setting": "Mus musculus [2]", "result": 0.1, "unit": "µM"}]}
{"smiles": "Nc1nc(O)nc2c1nc(O)n2Cc1ccccc1", "values": [{"measurement": "minimal effective dose", "setting": "Mus musculus [1]", "result": 1, "unit": "mg/kg"}, {"measurement": "minimal effective concentration", "setting": "Mus musculus [2]", "result": 0.1, "unit": "µM"}]}
{"smiles": "CCCCCNc1nc(N)c2nc(O)n(Cc3ccccc3)c2n1", "values": [{"measurement": "minimal effective dose", "setting": "Mus musculus [1]", "result": 0.3, "unit": "mg/kg"}, {"measurement": "minimal effective concentration", "setting": "Mus musculus [2]", "result": 0.1, "unit": "µM"}]}
{"smiles": "Cc1ccc(Cn2c(O)nc3c(N)ncnc32)cc1", "values": [{"measurement": "minimal effective concentration", "setting": "Mus musculus [2]", "result": 10, "unit": "µM"}]}
{"smiles": "CSc1nc2c(N)ncnc2n1Cc1ccccc1", "values": [{"measurement": "minimal effective concentration", "setting": "Mus musculus [2]", "result": "> 10", "unit": "µM"}]}
{"smiles": "Nc1ncnc2c1nc(S)n2Cc1ccccc1", "values": [{"measurement": "minimal effective dose", "setting": "Mus musculus [1]", "result": "> 30", "unit": "mg/kg"}, {"measurement": "minimal effective concentration", "setting": "Mus musculus [2]", "result": 10, "unit": "µM"}]}
{"smiles": "Nc1ncnc2c1nc(O)n2C1CCCC1", "values": [{"measurement": "minimal effective concentration", "setting": "Mus musculus [2]", "result": "> 10", "unit": "µM"}]}
{"smiles": "CCCNc1nc(N)c2nc(O)n(Cc3ccccc3)c2n1", "values": [{"measurement": "minimal effective dose", "setting": "Mus musculus [1]", "result": 1, "unit": "mg/kg"}, {"measurement": "minimal effective concentration", "setting": "Mus musculus [2]", "result": 0.1, "unit": "µM"}]}
{"smiles": "Nc1ncnc2c1nc(O)n2Cc1ccc(Cl)cc1", "values": [{"measurement": "minimal effective dose", "setting": "Mus musculus [1]", "result": 30, "unit": "mg/kg"}, {"measurement": "minimal effective concentration", "setting": "Mus musculus [2]", "result": 10, "unit": "µM"}]}
{"smiles": "CCCCn1c(O)nc2c(N)ncnc21", "values": [{"measurement": "minimal effective concentration", "setting": "Mus musculus [2]", "result": "> 10", "unit": "µM"}]}
{"smiles": "CNc1nc(N)c2nc(O)n(Cc3ccccc3)c2n1", "values": [{"measurement": "minimal effective concentration", "setting": "Mus musculus [2]", "result": 1, "unit": "µM"}]}
{"smiles": "Nc1ncnc2c1nc(O)n2Cc1ccccc1", "values": [{"measurement": "minimal effective dose", "setting": "Mus musculus [1]", "result": 30, "unit": "mg/kg"}, {"measurement": "minimal effective concentration", "setting": "Mus musculus [2]", "result": 10, "unit": "µM"}]}
{"smiles": "CCCC[S+]([O-])c1nc(N)c2nc(O)n(Cc3ccccc3)c2n1", "note": "(centres undefined)", "values": [{"measurement": "minimal effective dose", "setting": "Mus musculus [1]", "result": 1, "unit": "mg/kg"}, {"measurement": "minimal effective concentration", "setting": "Mus musculus [2]", "result": 0.01, "unit": "µM"}]}
{"smiles": "Nc1ncnc2c1nc(O)n2CCc1ccccc1", "values": [{"measurement": "minimal effective concentration", "setting": "Mus musculus [2]", "result": "> 10", "unit": "µM"}]}
{"smiles": "Nc1ncnc2c1ncn2Cc1ccccc1", "note": "[9-BENZYL-9H-ADENINE]", "values": [{"measurement": "minimal effective concentration", "setting": "Mus musculus [2]", "result": "> 10", "unit": "µM"}]}
{"smiles": "CC(C)Cn1cnc2c(N)nc3ccccc3c21", "note": "[IMIQUIMOD]", "values": [{"measurement": "minimal effective dose", "setting": "Mus musculus [1]", "result": 3, "unit": "mg/kg"}, {"measurement": "minimal effective concentration", "setting": "Mus musculus [2]", "result": 1, "unit": "µM"}]}
